Results as given in ChEMBL document CHEMBL5113395, “Azetidin-2-one-based small molecules as dual hHDAC6/HDAC8 inhibitors: Investigation of their mechanism of action and impact of dual inhibition profile on cell viability” (Eur J Med Chem, 2022).
Active and inactive are the calls of the source. No cut-off for these calls is given here.

How the values were obtained:
[1] = target: T1, Protein deacetylase HDAC6 (Homo sapiens, UniProt Q9UBN7); assay: Inhibition of recombinant human full length N-terminal GST-tagged HDAC6 expressed in Sf9 cells using ZMAL (Z-(Ac)Lys-AMC as substrate measured after 90 mins by fluorescence plate reader analysis
T1 sequence (Q9UBN7 whole entry): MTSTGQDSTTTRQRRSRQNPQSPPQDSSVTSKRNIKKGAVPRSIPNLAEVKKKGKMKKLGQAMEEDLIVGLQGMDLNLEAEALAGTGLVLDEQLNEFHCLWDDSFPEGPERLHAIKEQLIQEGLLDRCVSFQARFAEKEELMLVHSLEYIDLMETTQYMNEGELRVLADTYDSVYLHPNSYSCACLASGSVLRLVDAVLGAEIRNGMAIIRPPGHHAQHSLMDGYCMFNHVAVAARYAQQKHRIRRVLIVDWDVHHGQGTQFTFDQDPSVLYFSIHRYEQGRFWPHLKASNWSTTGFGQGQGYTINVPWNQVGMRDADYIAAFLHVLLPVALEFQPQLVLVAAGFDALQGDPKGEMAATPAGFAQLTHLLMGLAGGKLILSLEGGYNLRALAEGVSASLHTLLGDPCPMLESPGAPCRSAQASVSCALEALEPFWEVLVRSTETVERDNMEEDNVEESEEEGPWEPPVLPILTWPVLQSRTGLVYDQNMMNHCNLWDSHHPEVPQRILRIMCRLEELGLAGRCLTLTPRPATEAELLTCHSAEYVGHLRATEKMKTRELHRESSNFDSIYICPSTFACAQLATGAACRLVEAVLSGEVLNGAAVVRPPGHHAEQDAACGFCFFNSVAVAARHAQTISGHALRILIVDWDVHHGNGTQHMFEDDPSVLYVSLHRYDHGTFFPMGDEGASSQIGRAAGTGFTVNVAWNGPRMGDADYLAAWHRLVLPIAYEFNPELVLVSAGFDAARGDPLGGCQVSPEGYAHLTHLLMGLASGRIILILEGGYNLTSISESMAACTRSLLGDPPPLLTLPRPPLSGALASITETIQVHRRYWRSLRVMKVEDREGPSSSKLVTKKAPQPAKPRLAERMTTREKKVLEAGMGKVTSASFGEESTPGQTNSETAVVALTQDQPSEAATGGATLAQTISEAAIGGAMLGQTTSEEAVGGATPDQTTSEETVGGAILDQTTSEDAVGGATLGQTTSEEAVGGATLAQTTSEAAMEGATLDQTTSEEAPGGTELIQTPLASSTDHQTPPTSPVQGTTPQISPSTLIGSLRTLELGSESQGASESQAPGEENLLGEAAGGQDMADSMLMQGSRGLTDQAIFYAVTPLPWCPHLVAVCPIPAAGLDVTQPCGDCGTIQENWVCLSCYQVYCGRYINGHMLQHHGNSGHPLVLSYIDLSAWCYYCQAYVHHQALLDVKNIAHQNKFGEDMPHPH

Homo sapiens [2] = species on record: Homo sapiens; assay: Selectivity index, ratio of IC50 for inhibition of recombinant human full length N-terminal GST-tagged HDAC6 expressed in Sf9 cells to IC50 for inhibition of recombinant human HDAC8
Summary of the method: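 HDAC1 and HDAC6 IC50 values from the ZMAL fluorogenic assay: 37 °C for 90 min, then trypsin/TSA development, read at ex 390/em 460 nm. HDAC8 IC50 from the kit enzyme (0.45 U/reaction), 0.5% DMSO, 15 min preincubation with compound, 50 μM Fluor de Lys substrate, 1 h at 30 °C. HDAC8 reaction quenched with TSA (2 μM) in developer, 1 h, read at ex 370/em 450 nm, IC50 by nonlinear regression. Ratio of IC50s.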

HCT-116 = assay: Antiproliferation activity against human HCT-116 cells assessed as reduction in cell viability at 5 to 50 uM measured after 48 hrs by MTT assay; format: functional, cell-based; conditions: dose 5-50 µM
Summary of the method: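 HCT116 cells in DMEM with 10% heat-inactivated FBS were seeded at 3×10^4 cells/well and treated in triplicate at 1, 5, 10 and 50 µM for 24 and 48 h. MTT at 0.5 mg/mL was added for 3 h, formazan was dissolved in DMSO, and absorbance was read at 570 nm.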

[3] = Metabolic stability in mouse liver microsome assessed as apparent decay constant at 5 uM in presence of NADPH incubated up to 60 mins by HPLC analysis; format: ADME; conditions: liver microsomes
Summary of the method: (§1)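 Compound in MeCN was incubated at 5 µM and 37 °C in 100 mM phosphate buffer pH 7.4 with 0.5 mg/mL human or mouse liver microsomal protein. Reactions were started with an NADPH-regenerating system (2 mM NADPH, glucose-6-phosphate, G6PDH, MgCl2) and stopped with MeCN over 0–60 min. Remaining compound was measured by HPLC-UV at 254 nm, in triplicate, with first-order decay fitting.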

[4] = Metabolic stability in rat liver microsome assessed as apparent decay constant at 5 uM in presence of NADPH incubated up to 60 mins by HPLC analysis; format: ADME; conditions: liver microsomes
Summary of the method: (§2)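 Compound (in MeCN) at 5 μM incubated at 37 °C in 100 mM phosphate buffer pH 7.4 with 0.5 mg/mL liver microsomal protein (rat, mouse or human). CYP reactions started with NADPH-generating system (2 mM NADPH, glucose-6-phosphate, G6P dehydrogenase, MgCl2). Stopped with MeCN at intervals over 0–60 min. Remaining parent quantified by HPLC-UV at 254 nm. Ln % recovery vs time fitted to first-order decay. Triplicate incubations.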

[5] = Toxicity in zebrafish AB embryos at 25 to 75 uM measured after 24 hrs; conditions: Danio rerio, in vivo
[6] = Metabolic stability in human liver microsome assessed as intrinsic clearance at 5 uM measured per mg protein in presence of NADPH incubated up to 60 mins by HPLC analysis; format: ADME; conditions: microsomes, 1 h; summary of the method: as §1
[7] = Metabolic stability in human liver microsome assessed as apparent decay constant at 5 uM in presence of NADPH incubated up to 60 mins by HPLC analysis; format: ADME; conditions: microsomes, 1 h; summary of the method: as §1
Homo sapiens [8] = species on record: Homo sapiens; assay: Selectivity index, ratio of IC50 for inhibition of recombinant human full length C-terminal FLAG/His-tagged HDAC1 expressed in Sf9 insect cells to IC50 for inhibition of recombinant human full length N-terminal GST-tagged HDAC6 expressed in Sf9 cells
Summary of the method: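 Human recombinant HDAC1 or HDAC6 in Tris-HCl pH 8.0 buffer (NaCl, KCl, MgCl2, 1 mg/mL BSA). Incubated with inhibitor dilutions in DMSO and fluorogenic ZMAL substrate (126 μM) at 37 °C for 90 min. Stopped with trichostatin A/trypsin, 30 min at 37 °C. Fluorescence read at ex 390/em 460 nm. IC50 from at least three determinations; ratio HDAC1/HDAC6 IC50.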

[9] = Metabolic stability in rat liver microsome assessed as half life at 5 uM in presence of NADPH incubated up to 60 mins by HPLC analysis; format: ADME; conditions: liver microsomes; summary of the method: as §2
Danio rerio = assay: In vivo inhibition of HDAC8 in zebrafish AB embryos assessed as increase in acetylation level of alpha-tubulin at 20 to 75 uM measured after 24 hrs by Western blot analysis; format: functional, organism-based; conditions: dose 20-75 µM

O=C(NO)c1ccc(CNC(=O)N2CCC(N3C(=O)[C@H](c4ccccc4)[C@H]3c3ccccc3)CC2)cc1 (racemic)
IC50 [1]: 21 nM | Ratio IC50 (Homo sapiens [2]): 2 | Activity (HCT-116): Active | k el at 1 h, 5 µM [3]: 0.000182 s⁻¹ | k el at 1 h, 5 µM [4]: 0.000135 s⁻¹ | Activity [5]: Non-Toxic | CLH [6]: 32.28 µL/min | K [7]: 0.0129 min⁻¹ | Ratio IC50 (Homo sapiens [8]): 200 | half-life at 5 µM [9]: 86 min | Activity (Danio rerio): Active

O=C(NO)c1ccc(CNC(=O)N2CCC(N3CC(c4ccccc4)(c4ccccc4)C3=O)CC2)cc1
IC50 [1]: 3.4 nM | Ratio IC50 (Homo sapiens [2]): 29 | Activity (HCT-116): Active | k el at 1 h, 5 µM [3]: 0.000173 s⁻¹ | k el at 1 h, 5 µM [4]: 0.000118 s⁻¹ | Activity [5]: Non-Toxic | CLH [6]: 90.5 µL/min | K [7]: 0.0362 min⁻¹ | Ratio IC50 (Homo sapiens [8]): 1260 | half-life at 5 µM [9]: 98 min | Activity (Danio rerio): Active

O=C(NO)c1ccc(CC(=O)N2CCC(N3CC(c4ccccc4)(c4ccccc4)C3=O)CC2)cc1
IC50 [1]: 91 nM | Ratio IC50 (Homo sapiens [2]): 1 | Activity (HCT-116): Active | Ratio IC50 (Homo sapiens [8]): 106
